Source: ChEMBL document CHEMBL1121649, “Benz-fused mesoionic xanthine analogues as inhibitors of cyclic-AMP phosphodiesterase” (J Med Chem, 1981)

Legend:
Format in all cases: protein assay
[1] = molecular target: T1, Heart phosphodiesterase (Bos taurus, UniProt Q01061+P14100+E1BN64); experiment: Inhibition of cAMP phosphodiesterase in bovine heart; conditions: for IC50: read-out: I50
In short: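 I50 taken from a plot of uninhibited over inhibited velocity (V0/V) against inhibitor concentration, read where V0/V = 2. At least five inhibitor concentrations giving 25–75% inhibition were tested per inhibitor.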

[2] = molecular target: T1, Heart phosphodiesterase; experiment: Inhibition of bovine heart cAMP-phosphodiesterase (Insoluble)
[3] = molecular target: Heart phosphodiesterase (Bos taurus) (UniProt Q01061+P14100+E1BN64); experiment: Percent inhibition of bovine heart cAMP-phosphodiesterase at 10-20 uM

I50 [1]	I50 [2]	SMILES	also measured
102 µM		CCC1C(=O)N(CC2CCCC2)c2sc3ccccc3[n+]2C1=O (stereo not given)	
		CCC1C(=O)N(CC)c2sc3ccccc3[n+]2C1=O (stereo not given)	IC50 [1]: 153 µM
		Cn1c(=O)c2nc[nH]c2n(C)c1=O [THEOPHYLLINE]	IC50 [1]: 412 µM
	Insoluble	COC(=O)c1cc(=O)n2c(sc3ccccc32)c1C(=O)OC	
	Insoluble	CC(C)C1C(=O)N(CC2CC2)c2sc3ccccc3[n+]2C1=O (stereo not given)	
8 µM		CCOc1ccc2c(c1)sc1[n+]2C(=O)C(CC)C(=O)N1CC1CCCCC1 (stereo not given)	inhibition [3]: 40%
69 µM		CCOc1ccc2c(c1)sc1[n+]2C(=O)C(CC)C(=O)N1CC1CC1 (stereo not given)	
467 µM		CCC1C(=O)N=C2Sc3ccccc3N2C1=O (stereo not given)	
	Insoluble	CCC1C(=O)N(CC2CC2)c2sc3cc(C)c(C)cc3[n+]2C1=O (stereo not given)	
